# Test results reported in publication PMC3044235 (Analytical and Bioanalytical Chemistry, 2010).
# Several values for one entry are separate records, joined by “and”; a condition that tells them apart may be missing. Identical values can stand only once.
# Legend:
# [1] = type: in vivo, human; details: healthy volunteers, diet rich in fruits, vegetables, tea, and wine
# Method in brief: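 Volunteers on a flavonoid-rich diet also took oral flavonoid/isoflavone tablets; urine was sampled 5 h post-dose. Urine was deproteinised with acetonitrile/methanol, hydrolysed with β-glucuronidase/sulfatase (H. pomatia, pH 4.66, 18 h, 37 °C), cleaned by SPE and run on reversed-phase UHPLC (0.05% TFA/acetonitrile gradient, 25 °C, UV 254 and 280 nm). Amounts came from calibration curves in blank urine; identities were confirmed by HPLC–ESI-MS–MS.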
# [2] = type: in vivo, human; details: for approximate average daily output in urine: assuming the mean 24-h urine volume is 1.4 L; for AUC(0-inf) / AUC(0-t) / Tmax / half-life: human, urine, po; for percentage excreted in urine within 24 h of the administered dose: within 24 h after ingestion of the tablets
# Method in brief: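 Healthy volunteers (21–48 y) took oral flavonoid/isoflavone tablets. Processing: acetonitrile/methanol precipitation, centrifugation, β-glucuronidase/sulfatase (H. pomatia) hydrolysis at pH 4.66 for 18 h at 37 °C, then SPE. Reversed-phase UHPLC used a 0.05% TFA/acetonitrile gradient, UV 254/280 nm, and blank-urine calibration. Kel came from terminal-slope regression; t1/2 = 0.693/Kel.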
# [3] = human urine, oral pharmaceutical preparations, n = 6, mean±S.D.
SMILES,mean concentration in urine [1],approximate average daily output in urine [2] [mg],"C max, peak concentration in urine [2, 3]",percentage excreted in urine within 24 h of the administered dose [2] [%],also measured
"Oc1cc(O)c2c(c1)OC(c1ccc(O)c(O)c1)C(O)C2 (racemic) [(±)-CA, (±)-catechin]",5427.34 ng/mL,,,,
"Oc1cc(O)c2c(c1)O[C@H](c1ccc(O)c(O)c1)[C@H](O)C2 [(−)-EC, (−)-epicatechin]",2724.26 ng/mL,,,,
"O=c1c(-c2ccc(O)cc2)coc2cc(O)ccc12 [DA, daidzein]",,~0.14,228.0 ± 5.34 ng/mL,17,AUC(0-inf) [2]: 7730 ± 414 µg·h/mL; AUC(0-t) [2]: 7710 ± 410 µg·h/mL; Tmax [2]: 7 h; half-life [2]: 4.43 ± 0.86 h
"COc1cc2c(=O)c(-c3ccc(O)cc3)coc2cc1O[C@@H]1O[C@H](CO)[C@@H](O)[C@H](O)[C@H]1O [GLY, glycitin]",,~1.73,5482.33 ± 10.78 ng/mL and 5482.3 ± 10.8 ng/mL,30,"T max, time to reach peak concentration ([2]; human urine, oral pharmaceutical preparations, n = 6): 5 h; AUC(0–t), area under the urine concentration–time curve [2, 3]: 86628.8 ± 1769.0 µg·h/mL; AUC(0–∞), area under the urine concentration–time curve [2, 3]: 86678.1 ± 1766.7 µg·h/mL"
"COc1ccc([C@@H]2CC(=O)c3c(O)cc(O)cc3O2)cc1O [HST, hesperetin]","detected in urine, but not quantified",,,,
"C[C@@H]1O[C@@H](Oc2c(-c3ccc(O)c(O)c3)oc3cc(O)cc(O)c3c2=O)[C@H](O)[C@H](O)[C@H]1O [QUR, quercitrin]",73.57 ng/mL,,,,
"C[C@@H]1O[C@@H](OC[C@H]2O[C@@H](Oc3c(-c4ccc(O)c(O)c4)oc4cc(O)cc(O)c4c3=O)[C@H](O)[C@@H](O)[C@@H]2O)[C@H](O)[C@H](O)[C@H]1O [RUT, rutin]",,~0.19,780.2 ± 10.39 ng/mL,1,AUC(0-inf) [2]: 12820 ± 78.9 µg·h/mL; AUC(0-t) [2]: 12810 ± 77.3 µg·h/mL; Tmax [2]: 8 h; half-life [2]: 3.98 ± 0.53 h
